{"source": "ChEMBL document CHEMBL5346884", "about": "“Discovery, synthesis and mechanism study of 2,3,5-substituted [1,2,4]-thiadiazoles as covalent inhibitors targeting 3C-Like protease of SARS-CoV-2” (Eur J Med Chem, 2023)", "key": {"SARS-CoV-2": {"system": "SARS-CoV-2", "assay": "Antiviral activity against SARS-CoV-2 infected in African green monkey Vero E6 cells assessed as reduction in viral replication incubated for 24 hrs by qRT-PCR analysis", "format": "functional, organism-based", "conditions": "Severe acute respiratory syndrome coronavirus 2, Vero C1008, 24 h"}, "[1]": {"molecular_target": "T1, Replicase polyprotein 1ab (Severe acute respiratory syndrome coronavirus 2, UniProt P0DTD1)", "assay": "Inhibition of full-length recombinant SARS-CoV-2 3CL protease expressed in Escherichia coli BL21 (DE3) cells using fluorogenic MCA-AVLQSGFR-Lys (Dnp)-Lys-NH2 substrate preincubated for 10 mins followed by substrate addition measured for 3.5 mins by FRET assay"}, "Vero C1008": {"system": "Vero C1008", "assay": "Cytotoxicity against African green monkey Vero E6 cells incubated for 24 hrs by WST-8 assay", "format": "toxicity, cell-based", "conditions": "chlorocebus sabaeus, vero c1008, 24 h", "in_short": "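Vero E6 cells grown in DMEM with 10% FBS at 37 °C, 5% CO₂. Compounds tested as 2-fold dilutions, 9 concentrations, in DMEM with 2% FBS, triplicate per concentration, for 24 h. WST-8 added and absorbance read at 450 nm after 0.5–1 h. Viability expressed relative to DMSO control.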"}, "[2]": {"molecular_target": "Replicase polyprotein 1ab (Severe acute respiratory syndrome coronavirus 2) (UniProt P0DTD1)", "assay": "Binding affinity to full-length recombinant SARS-CoV-2 3CL protease expressed in Escherichia coli BL21 (DE3) cells assessed as Gibbs free energy change by MM-GBSA method"}, "[3]": {"molecular_target": "T1, Replicase polyprotein 1ab", "assay": "Inhibition of SARS-CoV-2 PLpro using RLRGG-AMC substrate preincubated for 30 mins followed by substrate addition measured for 5 mins by fluorescence based assay", "in_short": "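PLpro at 50 nM with serially diluted compound in 50 mM HEPES pH 7.5, 0.1 mg/mL BSA, incubated 30 min. RLRGG-AMC added to 20 μM final. Fluorescence (ex 360/em 460 nm) read every 1 min for 5 min. Rates compared with DMSO control.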"}, "Chymotrypsin": {"molecular_target": "Chymotrypsin (Homo sapiens, UniProt Q99895+P17538+P40313+Q6GPI1)", "assay": "Inhibition of chymotrypsin (unknown origin) using N-succinyl-AAPF-AMC as substrate preincubated for 10 mins followed by substrate addition measured for 10 mins by fluorescence based assay", "format": "protein assay", "in_short": "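Chymotrypsin at 5 nM final with serially diluted compound in PBS pH 7.4, incubated 10 min. N-succinyl-AAPF-AMC added at 10 μM final. Fluorescence (ex 380/em 460 nm) read every 1 min for 10 min. Rates relative to DMSO.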"}, "Procathepsin L": {"molecular_target": "Procathepsin L (Homo sapiens, UniProt P07711)", "sequence (P07711 whole entry)": "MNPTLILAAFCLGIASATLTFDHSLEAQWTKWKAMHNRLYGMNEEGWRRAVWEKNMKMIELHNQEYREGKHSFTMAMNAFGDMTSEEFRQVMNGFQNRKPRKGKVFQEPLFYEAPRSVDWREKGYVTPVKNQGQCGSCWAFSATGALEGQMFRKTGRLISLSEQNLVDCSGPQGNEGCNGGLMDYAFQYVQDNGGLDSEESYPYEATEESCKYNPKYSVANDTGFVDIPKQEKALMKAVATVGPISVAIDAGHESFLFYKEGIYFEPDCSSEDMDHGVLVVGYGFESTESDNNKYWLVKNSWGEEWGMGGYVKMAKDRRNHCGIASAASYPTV", "assay": "Inhibition of human Cathepsin L using Z-VVR-AMC as substrate measured for 10 mins by fluorescence based assay"}, "Cathepsin B": {"molecular_target": "Cathepsin B (Homo sapiens, UniProt P07858)", "assay": "Inhibition of human Cathepsin B using Z-RR-AMC as substrate preincubated for 30 mins followed by substrate addition measured for 10 mins by FRET assay", "in_short": "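Cathepsin B (0.25 units) with compound in 20 mM sodium acetate pH 5.5, 1 mM EDTA, 2 mM DTT, incubated 30 min at ambient temperature. Z-RR-AMC added at 1 μM final. Fluorescence (ex 340/em 440 nm) read every 1 min for 10 min. Rates relative to DMSO.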"}, "[4]": {"molecular_target": "T1, Replicase polyprotein 1ab", "assay": "Inhibition of full-length recombinant SARS-CoV-2 3CL protease expressed in Escherichia coli BL21 (DE3) cells using fluorogenic MCA-AVLQSGFR-Lys (Dnp)-Lys-NH2 substrate preincubated for 10 mins followed by substrate addition measured after 10 mins by FRET assay"}, "[5]": {"molecular_target": "T1, Replicase polyprotein 1ab", "assay": "Inhibition of full-length recombinant SARS-CoV-2 3CL protease expressed in Escherichia coli BL21 (DE3) cells using fluorogenic MCA-AVLQSGFR-Lys (Dnp)-Lys-NH2 substrate preincubated for 10 mins followed by substrate addition measured immediately by FRET assay", "in_short": "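FRET assay: 50 nM protease (final) in 50 mM Tris–HCl pH 7.3, 1 mM EDTA, with serially diluted compound. Compound–enzyme preincubation was 10 min in the standard assay, and 0, 5, 10 or 20 min in the time-dependence test. Substrate added at 10 μM final. Fluorescence (ex 320/em 405 nm) read every 35 s for 3.5 min. Initial rates normalised to DMSO control.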"}, "[6]": {"molecular_target": "T1, Replicase polyprotein 1ab", "assay": "Inhibition of full-length recombinant SARS-CoV-2 3CL protease expressed in Escherichia coli BL21 (DE3) cells using fluorogenic MCA-AVLQSGFR-Lys (Dnp)-Lys-NH2 substrate preincubated for 10 mins followed by substrate addition measured after 20 mins by FRET assay"}, "[7]": {"molecular_target": "T1, Replicase polyprotein 1ab", "assay": "Binding affinity to CM5 chip-immobilised full-length recombinant SARS-CoV-2 3CL protease expressed in Escherichia coli BL21 (DE3) cells assessed as dissociation constant by SPR analysis", "in_short": "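SPR at 25 °C in HBS-EP (10 mM HEPES pH 7.4, 150 mM NaCl, 3.0 mM EDTA, 0.05% Tween-20) with 5% DMSO. Protease immobilised at 8000–10000 RU. Compounds were run as an eight-concentration series, with 240 s association and 200 s dissociation. Surface washed with 50% DMSO each cycle.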"}, "[8]": {"molecular_target": "T1, Replicase polyprotein 1ab", "assay": "Inhibition of full-length recombinant SARS-CoV-2 3CL protease expressed in Escherichia coli BL21 (DE3) cells using fluorogenic MCA-AVLQSGFR-Lys (Dnp)-Lys-NH2 substrate preincubated for 10 mins followed by substrate addition measured after 5 mins by FRET assay"}}}
{"smiles": "CCOc1ccc(-c2n/c(=N\\C)sn2-c2ccc(F)cc2)cc1", "values": [{"measurement": "EC50", "setting": "SARS-CoV-2", "result": 14800, "unit": "nM"}, {"measurement": "IC50", "setting": "[1]", "result": 462, "unit": "nM"}, {"measurement": "CC50", "setting": "Vero C1008", "result": "> 100000", "unit": "nM"}]}
{"smiles": "CN=C(S)N=C(Nc1ccccc1)c1ccccc1", "values": [{"measurement": "IC50", "setting": "[1]", "result": 40000, "unit": "nM"}, {"measurement": "deltaG", "setting": "[2]", "result": -11.4, "unit": "kcal/mol"}]}
{"smiles": "C/N=c1\\nc(-c2ccc(OC)cc2)n(-c2ccc(F)cc2)s1", "values": [{"measurement": "IC50", "setting": "[1]", "result": 373, "unit": "nM"}]}
{"smiles": "C/N=c1\\nc(-c2ccc(OC)cc2)n(-c2ccccc2)s1", "values": [{"measurement": "IC50", "setting": "[1]", "result": 165, "unit": "nM"}]}
{"smiles": "c1ccc(-c2n/c(=N\\C3CC3)sn2-c2ccccc2)cc1", "values": [{"measurement": "IC50", "setting": "[1]", "result": 143, "unit": "nM"}]}
{"smiles": "C/N=c1\\nc(-c2ccc(OC)cc2)n(-c2cc(F)c(F)c(F)c2)s1", "values": [{"measurement": "EC50", "setting": "SARS-CoV-2", "result": 9340, "unit": "nM"}, {"measurement": "IC50", "setting": "[1]", "result": 582, "unit": "nM"}, {"measurement": "CC50", "setting": "Vero C1008", "result": "> 100000", "unit": "nM"}]}
{"smiles": "C/N=c1\\nc(-c2ccccc2)n(-c2ccc(F)cc2)s1", "values": [{"measurement": "IC50", "setting": "[1]", "result": 124, "unit": "nM"}]}
{"smiles": "C/N=c1\\nc(-c2ccc(F)cc2)n(-c2ccccc2)s1", "values": [{"measurement": "EC50", "setting": "SARS-CoV-2", "result": 7250, "unit": "nM"}, {"measurement": "IC50", "setting": "[1]", "result": 118, "unit": "nM"}, {"measurement": "IC50", "setting": "[3]", "result": 448, "unit": "nM"}, {"measurement": "IC50", "setting": "Chymotrypsin", "result": "> 100000", "unit": "nM"}, {"measurement": "IC50", "setting": "Procathepsin L", "result": "> 100000", "unit": "nM"}, {"measurement": "IC50", "setting": "Cathepsin B", "result": "> 50000", "unit": "nM"}, {"measurement": "CC50", "setting": "Vero C1008", "result": "> 100000", "unit": "nM"}]}
{"smiles": "C/N=c1\\nc(-c2ccc(Cl)cc2)n(-c2ccccc2)s1", "values": [{"measurement": "IC50", "setting": "[1]", "result": 136, "unit": "nM"}]}
{"smiles": "C/N=c1\\nc(-c2ccccc2)n(-c2ccccc2)s1", "values": [{"measurement": "IC50", "setting": "[4]", "result": 206, "unit": "nM"}, {"measurement": "IC50", "setting": "[1]", "result": 193, "unit": "nM"}, {"measurement": "IC50", "setting": "[5]", "result": 409, "unit": "nM"}, {"measurement": "deltaG", "setting": "[2]", "result": -13.9, "unit": "kcal/mol"}, {"measurement": "IC50", "setting": "[3]", "result": 655, "unit": "nM"}, {"measurement": "IC50", "setting": "[6]", "result": 191, "unit": "nM"}, {"measurement": "Kd", "setting": "[7]", "result": 798, "unit": "nM"}, {"measurement": "IC50", "setting": "Chymotrypsin", "result": "> 100000", "unit": "nM"}, {"measurement": "IC50", "setting": "Procathepsin L", "result": "> 100000", "unit": "nM"}, {"measurement": "IC50", "setting": "Cathepsin B", "result": "> 50000", "unit": "nM"}, {"measurement": "IC50", "setting": "[8]", "result": 302, "unit": "nM"}]}
{"smiles": "FC1(F)CC(/N=c2\\nc(-c3ccccc3)n(-c3ccccc3)s2)C1", "values": [{"measurement": "IC50", "setting": "[1]", "result": 323, "unit": "nM"}]}
